Data taken from ChEMBL document CHEMBL1240368, “Chloroquine modulates HIV-1-induced plasmacytoid dendritic cell alpha interferon: implication for T-cell activation” (Antimicrob Agents Chemother, 2010).
The source made the active and inactive calls. The rule behind the calls is not given here.

What was measured:
[1] = target: T1, Toll-like receptor 7 (Homo sapiens) (UniProt Q9NYK1); assay: Inhibition of TLR7-mediated upregulation of IRF7 expression in aldrithiol-2-treated HIV1 MN-stimulated human PBMC at 100 uM after 20 hrs by flow cytometry
T1 sequence (whole entry): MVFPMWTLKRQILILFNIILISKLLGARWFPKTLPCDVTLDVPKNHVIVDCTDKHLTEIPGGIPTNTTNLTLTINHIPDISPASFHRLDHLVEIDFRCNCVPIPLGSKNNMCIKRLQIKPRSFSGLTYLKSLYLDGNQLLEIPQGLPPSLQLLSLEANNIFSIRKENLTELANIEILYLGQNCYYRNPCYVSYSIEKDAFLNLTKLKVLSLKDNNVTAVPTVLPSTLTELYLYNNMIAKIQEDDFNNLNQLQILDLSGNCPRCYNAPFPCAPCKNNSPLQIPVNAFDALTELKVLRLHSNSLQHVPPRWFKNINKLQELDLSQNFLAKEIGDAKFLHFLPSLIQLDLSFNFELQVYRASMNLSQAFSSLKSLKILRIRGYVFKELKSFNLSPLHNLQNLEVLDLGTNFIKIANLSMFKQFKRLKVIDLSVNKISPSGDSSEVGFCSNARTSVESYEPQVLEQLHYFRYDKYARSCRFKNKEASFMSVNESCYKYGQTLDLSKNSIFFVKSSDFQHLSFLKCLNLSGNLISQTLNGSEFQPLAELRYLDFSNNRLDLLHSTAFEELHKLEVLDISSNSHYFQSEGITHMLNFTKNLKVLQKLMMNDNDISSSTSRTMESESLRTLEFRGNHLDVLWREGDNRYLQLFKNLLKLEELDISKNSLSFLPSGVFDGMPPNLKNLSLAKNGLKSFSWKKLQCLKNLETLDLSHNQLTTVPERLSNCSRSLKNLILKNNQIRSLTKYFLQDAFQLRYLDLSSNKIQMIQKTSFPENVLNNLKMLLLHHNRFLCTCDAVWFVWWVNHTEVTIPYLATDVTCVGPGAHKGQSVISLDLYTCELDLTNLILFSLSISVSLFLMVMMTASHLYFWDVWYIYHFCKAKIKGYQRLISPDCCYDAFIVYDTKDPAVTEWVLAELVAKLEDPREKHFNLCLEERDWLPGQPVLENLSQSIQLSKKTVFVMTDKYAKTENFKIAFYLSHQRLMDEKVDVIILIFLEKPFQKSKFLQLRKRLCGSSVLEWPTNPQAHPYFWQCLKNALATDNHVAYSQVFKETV
Procedure, shortened: (§1)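 PBMC preincubated 1 h ± 100 μM chloroquine, stimulated 20 h with AT-2 HIV-1 Ada or MN (500 ng/ml p24); pDC gated Lin1− CD123+ HLA-DR+; surface CD86 (% cells), CD83 (% cells), or intracellular IRAK-4, IRF-7, IDO after Cytofix/Cytoperm with rabbit antibody plus PE anti-rabbit (MFI) by flow cytometry; microvesicle controls.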

[2] = target: T1, Toll-like receptor 7 (Homo sapiens); assay: Inhibition of TLR7-mediated upregulation of IRAK4 expression in aldrithiol-2-treated HIV1 MN-stimulated human PBMC at 100 uM after 20 hrs by flow cytometry; procedure, shortened: as §1
[3] = target: T2, Toll-like receptor (TLR7/TLR9) (Homo sapiens) (UniProt Q9NR96+Q9NYK1); assay: Inhibition of TLR7/TLR9-mediated activation of exogenous rIFNalpha2A-stimulated human CD8-positive T cells assessed as […] at 5 uM after 20 hrs by flow cytometry; type: cell-based; conditions: T-cell
Procedure, shortened: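 Bead-enriched CD8+ T cells (indirect negative isolation) preincubated 1 h with 5 μM chloroquine, then given 1,000 U/ml rIFN-α2a for 20 h; CD38 MFI on CD3+ CD8+ cells by flow cytometry; anti-IFN-αR 64G12 (10 μg/ml, 30 min pretreatment) used as comparator; n = 3 experiments.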

[4] = target: T1, Toll-like receptor 7 (Homo sapiens); assay: Inhibition of TLR7-mediated IFN-alpha production in aldrithiol-2-treated HIV1 MN-stimulated human PBMC at 100 uM after 20 hrs by ELISA
[5] = target: T2, Toll-like receptor (TLR7/TLR9) (Homo sapiens); assay: Inhibition of TLR7/TLR9-mediated activation of aldrithiol-2-treated HIV1 Ada-stimulated human PBMC assessed as CD86 expressing cells at 100 uM after 20 hrs by flow cytometry; type: cell-based; parameters: scale not given: the % may be the effect or the level left; procedure, shortened: as §1
[6] = target: T1, Toll-like receptor 7 (Homo sapiens); assay: Inhibition of TLR7-mediated upregulation of IRAK4 expression in aldrithiol-2-treated HIV1 Ada-stimulated human PBMC at 100 uM after 20 hrs by flow cytometry; procedure, shortened: as §1
[7] = target: T2, Toll-like receptor (TLR7/TLR9) (Homo sapiens); assay: Inhibition of TLR7/TLR9-mediated activation of aldrithiol-2-treated HIV1 Ada-stimulated human PBMC assessed as CD38-MFI level in activated CD8-positive cells at 5 uM after 20 hrs by flow cytometry; type: cell-based
Procedure, shortened: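 PBMC preincubated 1 h with 5 μM chloroquine, then stimulated with AT-2 HIV-1 Ada for 20 h; CD38 surface expression on gated CD3+ CD8+ T cells by flow cytometry, expressed as CD38 MFI.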

[8] = target: T3, Toll-like receptor 9 (Homo sapiens) (UniProt Q9NR96); assay: Inhibition of TLR9-mediated upregulation of PDL1 expression in CpGA-stimulated human PBMC at 100 uM after 20 hrs by flow cytometry
T3 sequence (whole entry): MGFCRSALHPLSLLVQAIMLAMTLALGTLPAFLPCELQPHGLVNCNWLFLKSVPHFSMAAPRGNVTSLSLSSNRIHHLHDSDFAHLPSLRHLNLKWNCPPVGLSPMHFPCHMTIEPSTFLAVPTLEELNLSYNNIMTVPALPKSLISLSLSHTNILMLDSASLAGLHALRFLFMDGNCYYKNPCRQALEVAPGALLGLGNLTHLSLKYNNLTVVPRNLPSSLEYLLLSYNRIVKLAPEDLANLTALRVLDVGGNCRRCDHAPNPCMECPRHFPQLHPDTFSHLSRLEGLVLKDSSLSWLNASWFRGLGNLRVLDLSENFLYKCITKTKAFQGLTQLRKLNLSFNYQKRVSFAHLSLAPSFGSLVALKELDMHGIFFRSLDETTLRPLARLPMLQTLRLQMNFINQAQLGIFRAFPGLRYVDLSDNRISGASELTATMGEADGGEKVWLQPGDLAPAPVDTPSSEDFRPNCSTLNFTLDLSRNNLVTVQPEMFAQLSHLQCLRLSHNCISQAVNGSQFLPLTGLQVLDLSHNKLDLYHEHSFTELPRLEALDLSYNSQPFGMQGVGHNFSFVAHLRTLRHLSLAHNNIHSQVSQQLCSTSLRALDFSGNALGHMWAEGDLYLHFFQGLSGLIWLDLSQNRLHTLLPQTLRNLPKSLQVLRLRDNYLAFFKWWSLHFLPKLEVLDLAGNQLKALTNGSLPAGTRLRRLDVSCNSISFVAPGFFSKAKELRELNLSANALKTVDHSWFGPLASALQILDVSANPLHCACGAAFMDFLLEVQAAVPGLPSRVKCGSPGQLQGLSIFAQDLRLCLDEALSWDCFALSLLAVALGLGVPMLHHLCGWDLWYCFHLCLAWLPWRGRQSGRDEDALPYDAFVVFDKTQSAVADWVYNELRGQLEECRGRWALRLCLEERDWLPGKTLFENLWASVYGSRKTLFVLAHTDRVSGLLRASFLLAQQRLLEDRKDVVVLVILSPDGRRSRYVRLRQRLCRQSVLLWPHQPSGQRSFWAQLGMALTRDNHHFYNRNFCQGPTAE
Procedure, shortened: (§2)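 Human PBMC (1 × 10^6 cells/well) preincubated 1 h with 100 μM chloroquine or medium, then cultured 20 h at 37°C with AT-2 HIV-1 (500 ng/ml p24), 3M-011 (3.0 μM) or CpG A (4 μg/ml); PDL-1 on pDC read as MFI by flow cytometry.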

[9] = target: T1, Toll-like receptor 7 (Homo sapiens); assay: Inhibition of TLR7-mediated IFN-alpha production in aldrithiol-2-treated HIV1 MN-stimulated human PBMC after 20 hrs by ELISA
[10] = target: T3, Toll-like receptor 9 (Homo sapiens); assay: Inhibition of TLR9-mediated indoleamine 2,3-dioxygenase activation in CpGA-stimulated human PBMC assessed as decrease in kynurenine to tryptophan level at 100 uM after 20 hrs by ELISA
[11] = target: T4, TLR7 and TLR8 (Homo sapiens) (UniProt Q9NYK1+Q9NR97); assay: Inhibition of TLR7/TLR8-mediated indoleamine 2,3-dioxygenase activation in 3M-011-stimulated human PBMC assessed as decrease in kynurenine to tryptophan level at 100 uM after 20 hrs by ELISA; type: protein assay
[12] = target: T3, Toll-like receptor 9 (Homo sapiens); assay: Inhibition of TLR9-mediated IFN-alpha production in CpGA-stimulated human PBMC at 100 uM after 20 hrs by ELISA
[13] = target: T2, Toll-like receptor (TLR7/TLR9) (Homo sapiens); assay: Inhibition of TLR7/TLR9-mediated upregulation of indoleamine 2,3-dioxygenase expression in aldrithiol-2-treated HIV1 MN-stimulated human PBMC at 100 uM after 20 hrs by flow cytometry; procedure, shortened: as §1
[14] = target: T1, Toll-like receptor 7 (Homo sapiens); assay: Inhibition of TLR7-mediated IFN-alpha production in aldrithiol-2-treated HIV1 Ada-stimulated human PBMC at 100 uM after 20 hrs by ELISA
[15] = target: T2, Toll-like receptor (TLR7/TLR9) (Homo sapiens); assay: Inhibition of TLR7/TLR9-mediated upregulation of indoleamine 2,3-dioxygenase expression in aldrithiol-2-treated HIV1 Ada-stimulated human PBMC at 100 uM after 20 hrs by flow cytometry; procedure, shortened: as §1
[16] = target: T2, Toll-like receptor (TLR7/TLR9) (Homo sapiens); assay: Inhibition of TLR7/TLR9-mediated upregulation of PDL1 expression in aldrithiol-2-treated HIV1 MN-stimulated human PBMC at 100 uM after 20 hrs by flow cytometry; procedure, shortened: as §2
[17] = target: T4, TLR7 and TLR8 (Homo sapiens); assay: Inhibition of TLR7/TLR8-mediated IFN-alpha production in 3M-011-stimulated human PBMC at 100 uM after 20 hrs by ELISA
[18] = target: T2, Toll-like receptor (TLR7/TLR9) (Homo sapiens); assay: Inhibition of TLR7/TLR9-mediated upregulation of PDL1 expression in aldrithiol-2-treated HIV1 Ada-stimulated human PBMC at 100 uM after 20 hrs by flow cytometry; procedure, shortened: as §2
[19] = target: T2, Toll-like receptor (TLR7/TLR9) (Homo sapiens); assay: Inhibition of TLR7/TLR9-mediated indoleamine 2,3-dioxygenase activation in aldrithiol-2-treated HIV1 MN-stimulated human PBMC assessed as decrease in kynurenine to tryptophan level at 100 uM after 20 hrs by fluorometric assay; type: protein assay
Procedure, shortened: (§3)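 PBMC (1 × 10^6/well) ± 100 μM chloroquine (1 h preincubation), stimulated 20 h with AT-2 HIV-1, 3M-011 or CpG A. Kynurenine in supernatant: 30% TCA, 50°C, 30 min, then Ehrlich's reagent, absorbance 490 nm. Tryptophan: 20% TCA, then TCA/formaldehyde/FeCl3 at 90°C for 2 h, fluorescence ex 360/em 460 nm. Duplicates, standard curves; reported as kynurenine/tryptophan ratio.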

[20] = target: T2, Toll-like receptor (TLR7/TLR9) (Homo sapiens); assay: Inhibition of TLR7/TLR9-mediated activation of aldrithiol-2-treated HIV1 MN-stimulated human PBMC assessed as CD86 expressing cells at 100 uM after 20 hrs by flow cytometry; type: cell-based; parameters: scale not given: the % may be the effect or the level left; procedure, shortened: as §1
[21] = target: T1, Toll-like receptor 7 (Homo sapiens); assay: Inhibition of TLR7-mediated IFN-alpha production in aldrithiol-2-treated HIV1 Ada-stimulated human PBMC after 20 hrs by ELISA
[22] = target: T4, TLR7 and TLR8 (Homo sapiens); assay: Inhibition of TLR7/TLR8-mediated upregulation of PDL1 expression in 3M-011-stimulated human PBMC at 100 uM after 20 hrs by flow cytometry; procedure, shortened: as §2
[23] = target: T2, Toll-like receptor (TLR7/TLR9) (Homo sapiens); assay: Inhibition of TLR7/TLR9-mediated maturation of aldrithiol-2-treated HIV1 MN-stimulated human PBMC assessed as CD83 expressing cells at 100 uM after 20 hrs by flow cytometry; type: cell-based; parameters: scale not given: the % may be the effect or the level left; procedure, shortened: as §1
[24] = target: T2, Toll-like receptor (TLR7/TLR9) (Homo sapiens); assay: Inhibition of TLR7/TLR9-mediated indoleamine 2,3-dioxygenase activation in aldrithiol-2-treated HIV1 Ada-stimulated human PBMC assessed as decrease in kynurenine to tryptophan level at 100 uM after 20 hrs by fluorometric assay; type: protein assay; procedure, shortened: as §3
[25] = target: T2, Toll-like receptor (TLR7/TLR9) (Homo sapiens); assay: Inhibition of TLR7/TLR9-mediated maturation of aldrithiol-2-treated HIV1 Ada-stimulated human PBMC assessed as CD83 expressing cells at 100 uM after 20 hrs by flow cytometry; type: cell-based; parameters: scale not given: the % may be the effect or the level left; procedure, shortened: as §1
[26] = target: T1, Toll-like receptor 7 (Homo sapiens); assay: Inhibition of TLR7-mediated upregulation of IRF7 expression in aldrithiol-2-treated HIV1 Ada-stimulated human PBMC at 100 uM after 20 hrs by flow cytometry; procedure, shortened: as §1

T4 sequence (Q9NR97 whole entry, looked up, one chain of several): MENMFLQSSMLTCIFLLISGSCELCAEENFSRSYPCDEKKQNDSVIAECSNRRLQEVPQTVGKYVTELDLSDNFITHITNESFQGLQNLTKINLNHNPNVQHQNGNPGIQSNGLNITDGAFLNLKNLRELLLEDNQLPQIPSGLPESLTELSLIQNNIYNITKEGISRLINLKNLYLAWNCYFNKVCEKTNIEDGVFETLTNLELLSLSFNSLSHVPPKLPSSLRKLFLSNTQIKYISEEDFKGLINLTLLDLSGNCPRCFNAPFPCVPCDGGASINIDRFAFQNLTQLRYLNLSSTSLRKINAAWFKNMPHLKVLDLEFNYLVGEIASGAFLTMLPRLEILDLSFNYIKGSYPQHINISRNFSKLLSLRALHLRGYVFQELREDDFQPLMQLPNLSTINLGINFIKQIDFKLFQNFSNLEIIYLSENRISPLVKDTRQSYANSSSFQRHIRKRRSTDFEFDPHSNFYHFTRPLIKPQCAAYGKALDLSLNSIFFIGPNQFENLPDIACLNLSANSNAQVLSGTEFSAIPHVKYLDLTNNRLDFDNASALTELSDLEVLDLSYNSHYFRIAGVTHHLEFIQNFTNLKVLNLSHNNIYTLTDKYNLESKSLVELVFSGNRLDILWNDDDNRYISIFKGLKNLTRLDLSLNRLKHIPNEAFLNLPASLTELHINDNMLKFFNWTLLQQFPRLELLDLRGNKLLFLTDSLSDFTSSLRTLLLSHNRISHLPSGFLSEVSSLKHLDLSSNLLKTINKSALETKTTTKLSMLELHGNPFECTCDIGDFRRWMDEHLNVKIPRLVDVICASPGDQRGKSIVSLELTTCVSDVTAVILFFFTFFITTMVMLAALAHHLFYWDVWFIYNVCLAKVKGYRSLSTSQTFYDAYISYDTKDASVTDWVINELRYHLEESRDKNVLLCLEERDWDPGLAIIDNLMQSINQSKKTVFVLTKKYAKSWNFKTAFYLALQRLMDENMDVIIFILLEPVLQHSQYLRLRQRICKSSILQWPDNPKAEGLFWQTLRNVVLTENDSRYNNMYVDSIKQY

## CCN(CC)CCCC(C)Nc1ccnc2cc(Cl)ccc12 (stereo unspecified)
[1]
  inhibition: Active
[2]
  inhibition: Active
[3]
  inhibition: inactive
[4]
  inhibition: Active
[5]
  Activity: 11.1%
[6]
  inhibition: Active
[7]
  inhibition: 23.4%
[8]
  inhibition: Active
[9]
  inhibition: Dose-dependent effect
[10]
  inhibition: Active
[11]
  inhibition: Active
[12]
  inhibition: Active
[13]
  inhibition: Active
[14]
  inhibition: Active
[15]
  inhibition: Active
[16]
  inhibition: Active
[17]
  inhibition: Active
[18]
  inhibition: Active
[19]
  inhibition: Active
[20]
  Activity: 8.2%
[21]
  inhibition: Dose-dependent effect
[22]
  inhibition: Active
[23]
  Activity: 14.3%
[24]
  inhibition: Active
[25]
  Activity: 12.6%
[26]
  inhibition: Active
